Measured values from different studies.
Protocols differ between the studies behind these lines.
Read-out: enzyme activity
Action: inhibitor
CDK2 with cyclin A: Cyclin-dependent kinase 2, with cyclin A (CDK2, Homo sapiens, UniProt P24941)
CDK2: Cyclin-dependent kinase 2 (CDK2, Homo sapiens, UniProt P24941)

SMILES	target	technique	concentration	inhibition [%]
CS(=O)(=O)Nc1cccc(-c2csc(NC(=O)CSc3nc4nccnc4c(=O)n3CCc3ccccc3)n2)c1	Cyclin-dependent kinase 2, with cyclin O (CDK2, Homo sapiens, UniProt P24941)		10 µM	8
CC/C(=N\NC(=O)NCc1cccc(O)c1)c1ccc(O)c(C)c1O	Cyclin-dependent kinase 2, with cyclin E1 (CDK2, Homo sapiens, UniProt P24941)		0.1 µM	-16.4
COc1cc(-c2cc(-c3ccc(N4CCNCC4)cc3)cnc2N)cc(OC)c1OC	CDK2 with cyclin A		1 µM	2
CNC(=O)c1ccccc1Nc1cc(Nc2ccc(N3CCOCC3)cc2OC)ncc1C(F)(F)F	CDK2		1 µM	> 50
Cn1cncc1C1=CN(c2ncnc3[nH]cnc23)CCS1	CDK2	radiometric	2 µM	49.1
CCCS(=O)(=O)Nc1ccc(F)c(C(=O)c2c[nH]c3ncc(-c4ccc(Cl)cc4)cc23)c1F	Cyclin-dependent kinase 2, with cyclin E (CDK2, Homo sapiens, UniProt P24941)		1 µM	< 10
Cn1cnc(Br)c1C1=CN(c2ncnc3[nH]cnc23)CCS1	CDK2	radiometric	2 µM	50.8
CN(C)C1CCN(CC#Cc2nn(C3CCCC3)c3nc(NCc4ccccc4)ncc23)C1 (stereo not drawn)	CDK2 with cyclin A	FRET	0.1 µM	7
CN1CC(Oc2cnc(C#N)cc2-c2ccn3nc(NC(=O)C4CC4)cc3c2)C1	CDK2 with cyclin A		1 µM	0
CNc1cccc2cc(C(=O)Nc3ccc(C(=O)O)cc3)c(=O)[nH]c12	CDK2		10 µM	-0.24
COc1cc2ncnc(Nc3ccc(Oc4ccccc4)cc3C)c2cc1OC	CDK2 with cyclin A		1 µM	-14
C=CC(=O)Nc1cc(Nc2nccc(Nc3cc(Cl)c(F)cc3C(C)(C)O)n2)c(OC)cc1N1CC[C@@H](N(C)C)C1	CDK2 with cyclin A		1 µM	-13
